Experimental findings from ChEMBL document CHEMBL5154924, “Discovery of In Vivo Active Sphingosine-1-phosphate Transporter (Spns2) Inhibitors” (J Med Chem, 2022) are described below.

Data set [1] deals with Mus musculus. Kind of data set: In vivo inactivation of Spns2 gene in C57BL/6j mouse assessed as decrease in plasma S1P at 20 mg/kg, ip measured after 4 hrs by LC-MS/MS analysis. The format is functional, organism-based. In a few lines:
(§1)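 Blood drawn 4 h postdose. Lymphocytes counted from 20 μL blood on a haematology analyzer; plasma S1P quantified by LC-MS/MS. Compared with vehicle-treated controls by t-test.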

For data set [2], the target named is T1, Sphingosine-1-phosphate transporter SPNS2 (Mus musculus) (UniProt Q91VM4).
T1 sequence (whole entry): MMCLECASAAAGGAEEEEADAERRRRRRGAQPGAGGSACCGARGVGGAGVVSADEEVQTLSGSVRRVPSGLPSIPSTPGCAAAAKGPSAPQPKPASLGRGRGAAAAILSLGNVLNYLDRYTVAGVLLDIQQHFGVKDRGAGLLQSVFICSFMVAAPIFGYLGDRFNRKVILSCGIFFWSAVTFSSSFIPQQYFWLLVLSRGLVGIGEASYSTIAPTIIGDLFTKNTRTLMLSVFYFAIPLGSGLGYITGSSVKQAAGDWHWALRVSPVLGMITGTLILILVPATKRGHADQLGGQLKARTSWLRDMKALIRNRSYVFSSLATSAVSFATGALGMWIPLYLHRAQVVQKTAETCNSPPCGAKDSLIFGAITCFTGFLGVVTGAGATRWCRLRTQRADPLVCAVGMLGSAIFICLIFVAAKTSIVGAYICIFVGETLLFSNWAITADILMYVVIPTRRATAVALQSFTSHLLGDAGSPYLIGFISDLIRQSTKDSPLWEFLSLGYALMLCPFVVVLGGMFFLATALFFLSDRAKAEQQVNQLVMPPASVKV
As to the kind of experiment: Inhibition of mouse Spns2 transfected in human HeLa cells by measuring S1P release at 2 uM by LC/MS analysis relative to control. The format is cell-based. Put shortly: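 HeLa cells stably transfected with mouse Spns2 and selected with G418, grown to near confluence. Medium replaced with RPMI 1640/0.2% fatty acid-free BSA containing 1 mM 4-deoxypyridoxine, 2 mM NaF and 0.2 mM Na₃VO₄. Compound added to duplicate wells, incubated 18–20 h. Medium S1P measured by LC-MS/MS against d₇-S1P after TCA precipitation and methanol extraction. Inhibition expressed relative to no-inhibitor control.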

A short description of data set [3]: Drug concentration in Sprague-Dawley rat plasma at 10 mg/kg, ip at 2 hrs by LC-MS/MS analysis. The class given is ADME, organism-based. In a few lines: (§2)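 Single intraperitoneal dose to 4-week-old male rats (n = 4); vehicle 36.1% PEG400/9.1% ethanol/4.6% Solutol/50% H₂O. Tail-nick whole blood (ca. 70 μL) collected at 0, 0.5, 1, 2, 4, 6 and 24 h postdose. Plasma drug levels quantified by LC-MS/MS with an internal standard.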

A further data set deals with T2, Sphingosine kinase 2 (Mus musculus, UniProt Q9JIA7).
T2 sequence (Q9JIA7 whole entry): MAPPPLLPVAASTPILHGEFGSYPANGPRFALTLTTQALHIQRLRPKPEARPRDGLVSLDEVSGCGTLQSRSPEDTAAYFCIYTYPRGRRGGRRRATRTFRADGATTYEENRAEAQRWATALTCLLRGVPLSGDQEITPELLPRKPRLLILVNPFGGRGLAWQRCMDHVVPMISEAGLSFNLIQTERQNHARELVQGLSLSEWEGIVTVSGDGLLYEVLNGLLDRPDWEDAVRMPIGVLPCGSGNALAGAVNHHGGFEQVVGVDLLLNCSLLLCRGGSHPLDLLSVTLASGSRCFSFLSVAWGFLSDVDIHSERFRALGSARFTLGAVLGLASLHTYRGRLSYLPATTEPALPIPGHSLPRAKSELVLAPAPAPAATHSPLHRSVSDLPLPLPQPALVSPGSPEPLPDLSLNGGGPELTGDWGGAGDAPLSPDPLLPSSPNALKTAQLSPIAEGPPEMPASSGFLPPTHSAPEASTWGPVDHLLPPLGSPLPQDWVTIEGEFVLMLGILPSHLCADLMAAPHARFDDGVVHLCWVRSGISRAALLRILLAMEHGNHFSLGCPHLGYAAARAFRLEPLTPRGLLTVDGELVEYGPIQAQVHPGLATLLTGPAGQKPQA
Kind of data set: Inhibition of recombinant mouse SphK2 transfected in HEK293T cells using D-erythro-sphingosine measured after 20 mins in presence of gamma-[p32]-ATP by autoradiography and liquid scintillation counting method. The format is cell-based. Put shortly:
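Lysate of mouse SphK2 from baculovirus-infected Sf9 or transfected HEK293T cells (0.02–0.03 mg protein). Buffer: 20 mM Tris-Cl pH 7.4 with MgCl₂, phosphatase/protease inhibitors, 10% glycerol and 1 M KCl. Substrate 5 μM D-erythro-sphingosine, 10 μM γ-[³²P]ATP, compound 10–30,000 nM. Reaction run 20 min at 37 °C, then lipids extracted and separated by TLC. Product detected by autoradiography and quantified by scintillation counting; run in duplicate.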

Data set [4] deals with Mus musculus. As to the kind of experiment: In vivo inactivation of Spns2 gene in C57BL/6j mouse assessed as decrease in circulating lymphocytes at 20 mg/kg, ip measured after 4 hrs by blood analyzer. The class given is functional, organism-based. Put shortly: as §1
The nature of data set [5]: Drug concentration in Sprague-Dawley rat plasma at 10 mg/kg, ip at 24 hrs by LC-MS/MS analysis. The class given is ADME, organism-based. Put shortly: as §2
In another data set the test system is Rattus norvegicus. As to the kind of experiment: In vivo inactivation of Spns2 gene in Sprague-Dawley rat assessed as decrease in circulating lymphocytes at 10 mg/kg, ip measured upto 24 hrs by blood analyzer. The class given is functional. Also on record: scale not given: the % may be the effect or the level left. Put shortly: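 Male rats 4 weeks old (n = 4) received a single intraperitoneal dose in PEG400/ethanol/Solutol/water vehicle. Tail-nick blood sampled at 0, 0.5, 1, 2, 4, 6 and 24 h. Lymphocytes counted from 20 μL blood on a haematology analyzer; counts compared with time 0.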

Data set [6] is filed under the species Mus musculus. As to the kind of experiment: Selectivity ratio of IC50 for mouse SphK2 to recombinant mouse Snps2.
A further data set has as its target Sphingosine kinase 1 (Mus musculus, UniProt Q8CI15). Kind of data set: Inhibition of recombinant mouse SphK1 transfected in HEK293T cells using D-erythro-sphingosine measured after 20 mins in presence of gamma-[p32]-ATP by autoradiography and liquid scintillation counting method. The class given is cell-based.
Data set [7] in a line: Half life in Sprague-Dawley rat plasma at 10 mg/kg, ip by LC-MS/MS analysis. The format is ADME, organism-based. In a few lines: as §2
Data set [8] is filed under the species Mus musculus. Kind of data set: Selectivity ratio of IC50 for mouse SphK1 to recombinant mouse Snps2.
For data set [9], the target named is T3, Sphingosine-1-phosphate transporter SPNS2 (Mus musculus, UniProt Q91VM4).
T3 sequence (Q91VM4 whole entry): T1 sequence (whole entry)
As to the kind of experiment: (§3) Inhibition of mouse Spns2 transfected in human HeLa cells by measuring S1P release by LC/MS analysis. The format is cell-based. Put shortly:
(§4)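 Mouse Spns2-transfected HeLa cells (G418-selected) held 18–20 h in RPMI 1640/0.2% fatty acid-free BSA containing 1 mM 4-deoxypyridoxine, 2 mM NaF and 0.2 mM Na₃VO₄ across a compound concentration series. Released S1P quantified by LC-MS/MS with d₇-S1P internal standard; IC50 calculated from the concentration–effect curve.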

The target in data set [10] is T1, Sphingosine-1-phosphate transporter SPNS2 (Mus musculus). Described as §3. The format is cell-based. The settings on record: dose <= 5.0 µM, DDE = dose-dependent effect. In a few lines:
as §4

Calls of active or inactive are those of the source. The rule behind the calls is not given here.

Chain of Sphingosine kinase 1 (Q8CI15 whole entry): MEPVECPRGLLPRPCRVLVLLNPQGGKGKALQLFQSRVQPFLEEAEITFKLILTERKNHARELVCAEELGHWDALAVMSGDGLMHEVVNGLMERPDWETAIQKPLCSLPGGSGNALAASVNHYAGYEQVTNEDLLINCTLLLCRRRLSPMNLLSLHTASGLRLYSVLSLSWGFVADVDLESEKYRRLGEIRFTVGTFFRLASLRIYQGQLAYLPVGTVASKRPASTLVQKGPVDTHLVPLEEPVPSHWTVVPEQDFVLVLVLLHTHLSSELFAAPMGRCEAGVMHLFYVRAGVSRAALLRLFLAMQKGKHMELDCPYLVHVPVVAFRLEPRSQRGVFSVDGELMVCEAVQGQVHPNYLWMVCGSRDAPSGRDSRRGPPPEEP

Broadly, the inhibition is the drop in the measured response relative to a control, in per cent. Broadly, the IC50 is the concentration at which inhibition is half-maximal. For orientation: half-life means how long it takes for the measured level to halve. With `CCCCCCCCCCc1ccc(-c2noc(CCCN)n2)cc1.Cl`, the inhibition result with Mus musculus [1] and in the data set on Mus musculus [4] was “Active” each time. Also, the inhibition in [2] was 67%; in [10], “Dde”. The same compound came in with a concentration at 2 h in data set [3] of 5 µM. The figures for the IC50 (at Sphingosine kinase 2; on Sphingosine kinase 1; in [9]) were 30 µM, at least 30 µM and 1.93 µM, respectively. The concentration at 24 h in [5] turned out to be 2 µM. For the same compound, the Activity in the data set on Rattus norvegicus is given as 25%. Also, the Ratio IC50 in the data set filed under Mus musculus [6] and in the data set listed under Mus musculus [8] was 15 throughout. In [7], this compound returned a half-life of over 8 h.
